Reference: ChEMBL document CHEMBL2375244 (J Med Chem, 2013)
Each block holds one molecule with its values, some of them ahead of it.

What was measured:
CDK2/Cyclin A2 [1] = biological target: T1, CDK2/Cyclin A2 (Homo sapiens, UniProt P24941); experiment: Inhibition of human CDK2/Cyclin A2 using PKTPKKAKKL as substrate by PK/LDH spectrophotometric analysis; format: protein-complex assay
[2] = Cytotoxicity against mouse GC-1 cells after 72 hrs by MTT assay; format: functional, cell-based; conditions: GC-1, 72 h
In short: (§1)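 Cells kept in RPMI or DMEM with 10% FBS at 37 °C, 5% CO₂ and allowed to attach overnight; 72 h with increasing inhibitor concentrations; then 1 mg/mL MTT for 3 h, DMSO solubilisation, OD read at 540 nm. Testis lines had culture conditions adapted to them. Dose-response in triplicate, 9 concentrations between 0.02 and 100 μM, averaged.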

[3] = Cytotoxicity against mouse GC-2 cells after 72 hrs by MTT assay; format: functional, cell-based; conditions: GC-2, 72 h; in short: as §1
[4] = Cytotoxicity against mouse TM4 cells after 72 hrs by MTT assay; format: functional, cell-based; conditions: TM4, 72 h; in short: as §1
BT-549 = experiment: Cytotoxicity against human BT549 cells after 72 hrs by resazurin/resorufin-based fluorescence assay; format: functional, cell-based; conditions: BT-549, 72 h
In short: (§2)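 CellTiter-Blue viability: 1200 cells per well seeded, incubated overnight at 37 °C, 5% CO₂; drugs serially diluted 2:3 in medium, four replicate wells per concentration plus four diluent-only control wells; 72 h exposure; resazurin reduction to resorufin read by fluorescence (579 nm ex/584 nm em). IC50 is the average of three data sets, each using nine concentrations between 0.004 μM and 12.5 μM.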

SK-BR-3 = experiment: Cytotoxicity against human SK-BR-3 cells after 72 hrs by resazurin/resorufin-based fluorescence assay; format: functional, cell-based; conditions: SK-BR-3, 72 h; in short: as §2
[5] = Cytotoxicity against human RPMI18226 cells after 72 hrs by resazurin/resorufin-based fluorescence assay; format: functional, cell-based; conditions: RPMI18226, 72 h
SK-UT-1 = experiment: Cytotoxicity against human SK-UT-1 cells after 72 hrs by resazurin/resorufin-based fluorescence assay; format: functional, cell-based; conditions: SK-UT-1, 72 h
SW872 = experiment: Cytotoxicity against human SW872 cells after 72 hrs by resazurin/resorufin-based fluorescence assay; format: functional, cell-based; conditions: SW872, 72 h
A673 [6] = experiment: Induction of apoptosis in human A673 cells assessed as caspase-3 activation after 24 hrs by luminescence assay; format: functional, cell-based; conditions: A673, 24 h
In short: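 Caspase-3/7 activation measured with a Caspase-Glo 3/7 luminescent assay. Cells were plated as for the high-throughput viability assay and exposed for 24 h to serial dilutions. EC50 was obtained from the dose-response.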

U-266 = experiment: Cytotoxicity against human U266 cells after 72 hrs by resazurin/resorufin-based fluorescence assay; format: functional, cell-based; conditions: U-266, 72 h
SK-ES1 = experiment: Cytotoxicity against human SK-ES-1 cells after 72 hrs by resazurin/resorufin-based fluorescence assay; format: functional, cell-based; conditions: SK-ES1, 72 h
HOS-TE85 = experiment: Cytotoxicity against human MNNG-HOS cells after 72 hrs by resazurin/resorufin-based fluorescence assay; format: functional, cell-based; conditions: HOS-TE85, 72 h
[7] = Cytotoxicity against human NCI-H929 cells after 72 hrs by resazurin/resorufin-based fluorescence assay; format: functional, cell-based; conditions: NCI-H929, 72 h
CDK2/Cyclin A2 [8] = biological target: T1, CDK2/Cyclin A2; experiment: Inhibition of human CDK2/Cyclin A2 using PKTPKKAKKL as substrate by fluorescence assay; format: protein-complex assay
[9] = Cytotoxicity against human MDA-MB-436 cells after 72 hrs by resazurin/resorufin-based fluorescence assay; format: functional, cell-based; conditions: MDA-MB-436, 72 h
MDA-MB-231 = experiment: Cytotoxicity against human MDA-MB-231 cells after 72 hrs by resazurin/resorufin-based fluorescence assay; format: functional, cell-based; conditions: MDA-MB-231, 72 h
MCF7 = experiment: Cytotoxicity against human MCF7 cells after 72 hrs by resazurin/resorufin-based fluorescence assay; format: functional, cell-based; conditions: MCF7, 72 h
A673 [10] = experiment: Cytotoxicity against human A673 cells after 72 hrs by resazurin/resorufin-based fluorescence assay; format: functional, cell-based; conditions: A673, 72 h
T47D = experiment: Cytotoxicity against human T47D cells after 72 hrs by resazurin/resorufin-based fluorescence assay; format: functional, cell-based
MDA-MB-468 = experiment: Cytotoxicity against human MDA-MB-468 cells after 72 hrs by MTT assay; format: functional, cell-based; conditions: MDA-MB-468, 72 h; in short: as §1

Structure (SMILES): C=CCNc1nc(N)c(C(=O)c2ccc(Cl)s2)s1
- IC50 (CDK2/Cyclin A2 [1]): 12 µM

Structure (SMILES): C=CCNc1nc(N)c(C(C)=O)s1
- IC50 (CDK2/Cyclin A2 [1]): > 100 µM

Structure (SMILES): C=CCNc1nc(N)c(C(=O)c2ccc(C)cc2)s1
- IC50 (CDK2/Cyclin A2 [1]): 37 µM

Structure (SMILES): C=CCNc1nc(N)c(C(=O)c2ccccn2)s1
- IC50 (CDK2/Cyclin A2 [1]): 33 µM

Structure (SMILES): CC(C)(C)Nc1nc(N)c(C(=O)c2ccccc2)s1
- IC50 (CDK2/Cyclin A2 [1]): > 100 µM

Structure (SMILES): CC(C)Nc1nc(N)c(C(=O)c2ccccc2)s1
- IC50 (CDK2/Cyclin A2 [1]): 2 µM

Structure (SMILES): COc1cccc2c1C(=O)c1c(O)c3c(c(O)c1C2=O)C[C@@](O)(C(=O)CO)C[C@@H]3O[C@H]1C[C@H](N)[C@H](O)[C@H](C)O1 [DOXORUBICIN]
- IC50 (BT-549): 0.11 µM
- IC50 (SK-BR-3): 0.09 µM
- IC50 [5]: 0.27 µM
- IC50 (SK-UT-1): 0.076 µM
- IC50 (SW872): 0.14 µM
- EC50 (A673 [6]): 0.39 µM
- IC50 (U-266): 0.67 µM
- IC50 (SK-ES1): 0.042 µM
- IC50 (HOS-TE85): 0.59 µM
- IC50 [7]: 0.065 µM

Structure (SMILES): C=CCNc1nc(N)c(C(=O)c2ccc(Cl)cc2)s1
- IC50 (CDK2/Cyclin A2 [1]): > 100 µM

Structure (SMILES): Nc1nc(NC2CCCCC2)sc1C(=O)c1ccccc1
- IC50 [2]: 9.2 µM
- IC50 [3]: 8.2 µM
- IC50 (CDK2/Cyclin A2 [1]): 1.3 µM
- IC50 [4]: 9.3 µM

Structure (SMILES): CC(=O)c1sc(Nc2ccccc2)nc1N
- IC50 (CDK2/Cyclin A2 [1]): > 100 µM

Structure (SMILES): C=CCNc1nc(N)c(C(=O)c2ccc(F)cc2)s1
- IC50 (CDK2/Cyclin A2 [1]): > 100 µM

Structure (SMILES): C=CCNc1nc(N)c(C(=O)c2ccccc2)s1
- IC50 (CDK2/Cyclin A2 [1]): 15 µM

Structure (SMILES): NC(=O)c1sc(Nc2ccccc2)nc1N
- IC50 [2]: > 60 µM
- IC50 [3]: > 60 µM
- IC50 (CDK2/Cyclin A2 [1]): > 100 µM
- IC50 [4]: > 60 µM

The next lines start with results.

- IC50 (CDK2/Cyclin A2 [1]): 4.8 µM
Structure (SMILES): NC(=O)c1sc(Nc2ccc(S(N)(=O)=O)cc2)nc1N

- IC50 (CDK2/Cyclin A2 [1]): 17 µM
Structure (SMILES): COc1ccc(C(=O)c2sc(Nc3ccc(S(N)(=O)=O)cc3)nc2N)cc1

- IC50 (CDK2/Cyclin A2 [1]): 2.8 µM
Structure (SMILES): N#Cc1ccc(Nc2nc(N)c(C(=O)c3cccnc3)s2)cc1

- IC50 (CDK2/Cyclin A2 [1]): 7.4 µM
Structure (SMILES): Nc1nc(Nc2ccc(S(N)(=O)=O)cc2)sc1C(=O)c1ccc([N+](=O)[O-])cc1

- IC50 (CDK2/Cyclin A2 [1]): 1.6 µM
Structure (SMILES): Nc1nc(Nc2ccccc2)sc1C(=O)c1cccc(F)c1
- IC50 [2]: 3.6 µM
- IC50 [3]: 4.1 µM
- IC50 [4]: 5.1 µM

- IC50 (CDK2/Cyclin A2 [1]): 15 µM
Structure (SMILES): Nc1nc(Nc2ccc(S(N)(=O)=O)cc2)sc1C(=O)c1cccc(Cl)c1

- IC50 (CDK2/Cyclin A2 [1]): 1.4 µM
Structure (SMILES): Nc1nc(Nc2ccccc2)sc1C(=O)c1ccc(F)cc1
- IC50 [2]: 16 µM
- IC50 [3]: 17 µM
- IC50 [4]: 14 µM

- IC50 (CDK2/Cyclin A2 [1]): > 100 µM
Structure (SMILES): Nc1nc(Nc2ccccc2)sc1C(=O)c1cccc(C(F)(F)F)c1

- IC50 (CDK2/Cyclin A2 [8]): 0.07 µM
Structure (SMILES): Nc1nc(Nc2ccc(S(N)(=O)=O)cc2)sc1C(=O)c1cccc([N+](=O)[O-])c1
- IC50 [2]: 22 µM
- IC50 [3]: 20 µM
- IC50 [4]: 4 µM

- IC50 (CDK2/Cyclin A2 [1]): 99 µM
Structure (SMILES): Nc1nc(Nc2ccccc2)sc1C(=O)c1cccc(Cl)c1

- IC50 (CDK2/Cyclin A2 [1]): > 100 µM
Structure (SMILES): CN(C)/C=C/C(=O)c1sc(Nc2ccc(S(N)(=O)=O)cc2)nc1N

- IC50 (CDK2/Cyclin A2 [8]): 0.1 µM
Structure (SMILES): COc1cccc(C(=O)c2sc(Nc3ccc(S(N)(=O)=O)cc3)nc2N)c1

- IC50 (CDK2/Cyclin A2 [1]): 5.7 µM
Structure (SMILES): Nc1nc(Nc2cccc(F)c2)sc1C(=O)c1ccccc1

- IC50 (CDK2/Cyclin A2 [1]): 2.2 µM
Structure (SMILES): Nc1nc(Nc2ccccc2)sc1C(=O)c1cccc([N+](=O)[O-])c1

- IC50 (CDK2/Cyclin A2 [1]): 3.1 µM
Structure (SMILES): COc1cccc(C(=O)c2sc(Nc3ccccc3)nc2N)c1

- IC50 (CDK2/Cyclin A2 [8]): 0.2 µM
Structure (SMILES): NC(=O)c1ccc(Nc2nc(N)c(C(=O)c3cccnc3)s2)cc1

- IC50 (CDK2/Cyclin A2 [8]): 0.05 µM
Structure (SMILES): Nc1nc(Nc2ccc(S(N)(=O)=O)cc2)sc1C(=O)c1cccc(F)c1
- IC50 (BT-549): > 10 µM
- IC50 (SK-BR-3): 1.2 µM
- IC50 [5]: 6.8 µM
- IC50 [9]: 1.3 µM
- IC50 (MDA-MB-231): 1.2 µM
- IC50 (SK-UT-1): 1.6 µM
- IC50 [2]: 6.4 µM
- IC50 (SW872): 3.1 µM
- IC50 (U-266): 1.5 µM
- IC50 (MCF7): 1.3 µM
- IC50 (A673 [10]): 0.45 µM
- IC50 (SK-ES1): 1.1 µM
- IC50 (HOS-TE85): 2.2 µM
- IC50 [3]: 3.9 µM
- IC50 (T47D): 0.98 µM
- IC50 [7]: 1 µM
- IC50 [4]: 4.8 µM
- IC50 (MDA-MB-468): 0.8 µM

- IC50 (CDK2/Cyclin A2 [1]): 5 µM
Structure (SMILES): C=CCNc1nc(N)c(C(=O)c2ccc3ccccc3c2)s1

- IC50 (CDK2/Cyclin A2 [8]): 0.07 µM
Structure (SMILES): Nc1cccc(C(=O)c2sc(Nc3ccc(S(N)(=O)=O)cc3)nc2N)c1
- IC50 (BT-549): > 10 µM
- IC50 (SK-BR-3): 4.1 µM
- IC50 [5]: > 10 µM
- IC50 [9]: > 10 µM
- IC50 (MDA-MB-231): > 10 µM
- IC50 (SK-UT-1): > 10 µM
- IC50 (SW872): > 10 µM
- IC50 (U-266): 5.5 µM
- IC50 (MCF7): > 10 µM
- IC50 (A673 [10]): 8.8 µM
- IC50 (SK-ES1): 9.8 µM
- IC50 (HOS-TE85): > 10 µM
- IC50 (T47D): 5.8 µM
- IC50 [7]: 6.8 µM

- IC50 (CDK2/Cyclin A2 [1]): 8.8 µM
Structure (SMILES): Nc1ccc(C(=O)c2sc(Nc3ccc(S(N)(=O)=O)cc3)nc2N)cc1
